Source: ChEMBL document CHEMBL4513216, “Probing the Open Global Health Chemical Diversity Library for Multistage-Active Starting Points for Next-Generation Antimalarials” (ACS Infect Dis, 2020)

Assay: Toxicity liver stage against HepG2, at 10uM
Assay type: cell-based
Design: test concentration 10 uM, cell line HepG2-A16-CD81EGFP
Conditions: human, HepG2-A16-CD81EGFP cells; read-out: INHIBITION
How it was run: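 Uninfected HepG2-A16-CD81EGFP cells, 3 × 10^3 per well, 1536-well, plated on prespotted compound at 10 μM final, parasite-free screening media added to match infected plates; puromycin 10 μM positive, DMSO 0.5% negative; run in parallel with 48 h PbLuc assay at 37 °C, 5% CO2; viability by CellTiter-Glo luminescence, normalized to controls.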

SMILES	cytotoxicity at 10 µM [%]
Cc1ccc(-c2c[nH]c([C@@H]3COCCN3Cc3ncc[nH]3)n2)cc1	0.835
CN1CCN(S(=O)(=O)c2cccc(F)c2)c2ccccc21	38.5
CO[C@@H]1CN(c2ccccc2)S(=O)(=O)[C@@]12CCN(Cc1ccccc1)C2	3.51
COc1cccc(OC)c1CN1CC(O)CN(S(C)(=O)=O)CC1=O (centres undefined)	-82.6
COc1ccc(-c2noc(C(N)CCSC)n2)cc1OC (centres undefined)	11.2
CSCC[C@@H](CO)NC(=O)c1ccc2nc(NS(C)(=O)=O)sc2c1	10.7
O=C(CSC1CCCC1)N1CCN(C(=O)C2CC2c2ccccc2)CC1 (centres undefined)	-4.74
CC(C)NC(=O)Nc1nc2c(s1)CN(C(=O)NCc1cccs1)CC2	33
Cc1noc(CNC(=O)CN(C)c2nc3c(F)cccc3s2)n1	3.76
COC(=O)N1CCc2ccccc2C1C(=O)NCc1ccccn1 (centres undefined)	-3.01
O=C(C1CCC1)N1C[C@@H]2CN(c3ccccc3)C(=O)[C@@H]2C1	1.05
CC(C)(C)n1ncc2c1NC(=O)CC2c1c(F)cccc1F (centres undefined)	-1.53
CC(=O)N1CC2(CCCN2Cc2ccc(Cl)cc2)Cc2ccccc21 (centres undefined)	11.9
CS(=O)(=O)N1CC2(CCN(CC3CCCCC3)CC2)Cc2ccccc21	6.25
Cc1ccc(CN(C)Cc2ncc(C(C)(C)C)o2)o1	-6.58
N#CCCCn1cnc2c(F)cc(Br)cc2c1=O	4.29
CCc1cc(N2CCC(Nc3ccc4nnc(C)n4n3)CC2)ncn1	4.69
Cc1c(Br)cccc1NC(=O)N(C)CCO	-24.5
CCN1CCOC(CNCc2cnc(C(C)(C)C)s2)C1 (centres undefined)	-2.24
CC(C(=O)NCc1ccc2c(c1)OCCO2)n1cncn1 (centres undefined)	-141
CCCC(C#N)NC(=O)c1sccc1CC (centres undefined)	12.7
Cc1nc(NC(=O)C(C)N(C)Cc2ccc3c(c2)OCO3)sc1C (centres undefined)	0.787

SMILES	cytotoxicity at 10 µM [%]
CC(C)(C)NC(=O)C1CCCCN1Cc1nccn1CC(F)(F)F (centres undefined)	6.21
CCN(CC)C1CCN(C(=O)Nc2cc(F)c(OC)c(F)c2)C1 (centres undefined)	4.55
CCN1CCCN(S(=O)(=O)c2cc3ccccc3o2)CC1	3.53
CNC(=O)NC(=O)CN1CCN(CC2CC2)c2ccccc21	10.4
O=C(CNc1cc(-n2cnnn2)ccc1F)Nc1cc(F)ccc1F	-4.09
COC(=O)C1CCCN1CC(=O)NCc1ccc(OCC(N)=O)cc1 (centres undefined)	7.45
CCOCCN1CCN(C(C)C(=O)Nc2ccnn2C(C)C)CC1 (centres undefined)	-7.87
CN(C(=O)NCc1nccn1Cc1ccccc1)C1CC1	-2.22
OC[C@@H](O)CN(CCC(F)(F)F)c1ncc(Cl)cn1	12.8
NC(=O)NCC1CCCCN1C(=O)c1ccc(Cl)s1 (centres undefined)	-12.1
Cc1ccccc1S(=O)(=O)NC(=O)C1(c2cccc(Cl)c2)CC1	1.97
O=C(Nc1cc(CSCCO)ccn1)c1cc2ccccc2[nH]1	17.3
COc1ccc(N(Cc2ccco2)C(=O)C2CCCO2)cc1F (centres undefined)	-3.51
Cc1cc(C(C)NC(=O)Cn2nc(C)c3ccccc3c2=O)c(C)o1 (centres undefined)	-5.3
CN(CCc1ccccn1)C(=O)C(O)c1ccc(Br)cc1 (centres undefined)	-0.779
Cc1cc(C(=O)NC2(c3ccc(Br)cc3)CC2)n(C)n1	56.7
Cc1noc(C)c1CN(C)C(C)c1cccs1 (centres undefined)	-3.11
Cc1nc(C)n(Cc2cccc(NC(=O)N(C)CCC(C)O)c2)n1 (centres undefined)	-6.64
CCNC(=O)N1CCc2ccc(NC(=O)NCc3ccsc3)cc21	-11.8
Cn1c(=O)[nH]c(=O)c2cc(C(=O)N3CCCC3C3CCCC3)cnc21 (centres undefined)	14
Cc1nc(C2CCCN(C(=O)CN3CCCC3=O)C2)sc1C (centres undefined)	-6.96
O=C(C1CCCc2[nH]ncc21)N1CCCCCC1 (centres undefined)	4.65

SMILES	cytotoxicity at 10 µM [%]
NC(=O)c1ccc(N2CCCCC2)c(NC(=O)c2cncc(Br)c2)c1	-9.41
CCCN1CCC(NC(=O)c2ccc(F)cc2I)CC1	-11.8
Cc1cccc(N2CC[C@H]3CO[C@H](CN(C)Cc4ccco4)[C@H]3C2)n1	13.3
COCc1cnc2n1CCN(C(=O)c1cc3cc(Cl)ccc3o1)C2C (centres undefined)	-112
Cc1cc(=O)[nH]c(NCCNC(=O)c2ccccc2N2CCCC2)n1	0.998
c1cc(-c2cncnc2)cc(-c2ccn(CC3CCNC3)n2)c1 (centres undefined)	5.54
Cc1cccnc1CN1CCN(C[C@]2(O)CCCN3CCCC[C@@H]32)CC1	-0.418
CCOC(=O)C1(Cc2cccc(Cl)c2)CCCN(Cc2ncc[nH]2)C1 (centres undefined)	-5.22
CCOC(=O)CC(C)Nc1nc(C(C)(C)C)nc2c1cnn2C (centres undefined)	6.51
COc1ccc2[nH]nc(CN3CCN(Cc4cccc(F)c4)CC3)c2c1	-8.14
O=C(O)c1cn(CC2CCCN(c3nc4ccccc4s3)C2)nn1 (centres undefined)	-12.2
Nc1nc(O)cc(N2CCC(c3cc(Cc4ccccc4)n[nH]3)CC2)n1	1.85
CC(=O)Nc1ccc(CN2CCc3[nH]cnc3C2c2nccn2C)cc1 (centres undefined)	-182
COc1coc(CN2CCCC(CCc3ccccc3C)C2)cc1=O (centres undefined)	-0.931
CC(C)N1CCC(CC(=O)N2CCC(C(O)c3nccn3C)CC2)CC1 (centres undefined)	-0.153
COc1ccc(-c2noc(CN3CCN(c4cnccn4)CC3)n2)cc1	6.58
CN(CCC(C)(C)O)C(=O)C1CCC(=O)N(Cc2ccc(Cl)cc2)C1 (centres undefined)	7.67
Cc1ccc2[nH]c(=O)cc(C(=O)N[C@@H]3C[C@@H](CO)N(C)C3)c2c1	5.43
CC(=O)NCCc1nc(C(C)C)nn1-c1ccncc1C	3.26
CN1CCN2C[C@@H](NC(=O)c3nc4ccccc4[nH]3)C[C@H]2C1	-0.159
Cn1cc(CN2CCCC23CCN(c2nc4ccccc4s2)CC3)cn1	4.86
OC1(CN2CCCCC2)CCN(c2nccc(C(F)(F)F)n2)C1 (centres undefined)	-7.07

SMILES	cytotoxicity at 10 µM [%]
Cc1nc(CCCNC(=O)c2coc(CN3CCOCC3)c2)sc1C	-2.11
COc1cccc(-c2noc(-c3ccc(NCCCN)nc3)n2)c1OC	-1.43
CSc1ccccc1C(=O)N1CCN(C)C2(CCC(=O)N(C)CC2)C1 (centres undefined)	3.84
CNC(=O)c1sccc1S(=O)(=O)NC	8.52
O=S1(=O)CCC(n2cc(C3=CCN(CCc4ccccc4)CC3)cn2)C1 (centres undefined)	-2.64
Cc1c(C(C)NC2CCN(C(C)C)CC2)cnn1-c1ccc(F)cc1F (centres undefined)	-6.58
CC(Cn1cccn1)NCc1csc2c1CCCC2 (centres undefined)	-2.86
O=C(C1CC1)N1CCc2c(ncnc2N2CCN3CCCC3C2)C1 (centres undefined)	-13.6
CO[C@H]1CN(C(C)C)C[C@@H]1NC(=O)c1cc(COc2ccccc2)[nH]n1	-2.43
CCc1nnc(CN(C)C(=O)C2CC(=O)N(C3CC3)C2)o1 (centres undefined)	2.28
COC(=O)C(C)NCc1ccc2[nH]c(C)c(C)c2c1 (centres undefined)	2.4
Cc1ccc(-c2cccc(-c3ccn(CCN4CCCC4)n3)c2)nn1	-8.74
CCCc1cc(C(=O)N(C)Cc2cccc3ncccc23)n(C)n1	-0.758
Cn1ccnc1-c1ccccc1C(=O)N1CCc2c(nc(N)[nH]c2=O)C1	-5.3
C[C@@H]1CN(C(=O)c2ccc(C#N)nc2)C[C@@]1(O)C1CC1	-28.8
Cc1nnc(NC(=O)NCc2ccc(OC3CCCC3)nc2)s1	0.141
CCc1c(C(=O)N2CCC(CC(N)=O)CC2)cnn1C(C)(C)C	2.2
CC(O)CN1CCN(Cc2coc(-c3ccc(Cl)cc3)n2)CC1 (centres undefined)	-7.42
Cc1cnc(C(=O)N2CCCC(n3cccn3)C2)cn1 (centres undefined)	-0.29
Cc1ccc(-n2nnc(C(=O)NCC(F)(F)F)c2C2CC2)cc1	-6.94
Cc1cccc(CNCc2ccc(NC(=O)NC(C)C)cc2)c1	-3.03
FC(F)(F)c1ccc(CN2CCN(Cc3cscn3)CC2)cc1	-4.94

SMILES	cytotoxicity at 10 µM [%]
Cc1nc(CN2CCCC(NCc3c(C)nc4sccn34)C2)no1 (centres undefined)	6.21
CC(C(=O)NCCCN1CCCCCC1=O)n1cncn1 (centres undefined)	-20.9
CN(Cc1cscn1)C1CCCN(Cc2noc(C3CC3)n2)C1 (centres undefined)	-2.77
O=C(NCCn1ccnc1)c1cccc(F)c1	-10
Cc1nnc(NC(=O)NCc2ccc(N3CCN(C)CC3)nc2)s1	-7.91
Cc1cc(C)c(CNC(=O)N(C)Cc2sccc2C)c(=O)[nH]1	-1.77
CC(O)CN1CCN(Cc2cccc(C(=O)N(C)C)c2)CC1 (centres undefined)	-3.93
Cc1cc(CN2CCCC2Cn2cncn2)no1 (centres undefined)	-10
O[C@@H]1CN(Cc2ccc(F)c(F)c2)CC[C@H]1NCc1ccccn1	3.85
CN(C)CCOCC1CN(C(=O)N2CCCC2)Cc2ccnn2C1 (centres undefined)	4.55
CNC(=O)[C@H]1C[C@@H]2CN(S(=O)(=O)c3ccc(OC)cc3)C[C@@H]2N1C	-3.9
Cc1nc(N2CCCC2)nc2c1CCN(Cc1nccn1C)CC2	-130
CCN1CCC(c2nc3ccc(NC4CCC4)cn3n2)CC1	-121
COCC1CC2(CCN(c3cccc(C)n3)CC2)CN1c1ncccn1 (centres undefined)	-108
c1ccc(CN2CC[C@H]3[C@H]2CCN3c2ncccn2)nc1	1.24
Cn1ccc(CN2CCC3(CC2)CC(Nc2cnccn2)CO3)n1 (centres undefined)	-2.66
Cc1ccc(CN2C[C@@H]3CN(c4ncc(F)cn4)C[C@@H]3C2)cc1	1.86
O=S1(=O)CCN(Cc2cccnc2)[C@H]2CCN(c3ncccn3)CC[C@H]21	-11.2
Cc1ccc(N2CC[C@H]3O[C@H](C(=O)N4CCCCO4)CC[C@H]32)nn1	10.1
CCC1=N[C@@]2(CC[C@@H]3CN(Cc4ccccc4C)C[C@@H]32)C(=O)N1C	-107
Fc1ccc(CNCC2OCCc3cn(CC4CC4)nc32)cc1 (centres undefined)	0.925
